Experimental data reported in ChEMBL document CHEMBL1124279, “N,N-Dialkylated monophenolic trans-2-phenylcyclopropylamines: novel central 5-hydroxytryptamine receptor agonists” (J Med Chem, 1988).

Legend:
[1] = target: T1, Serotonin (5-HT) receptor (Rattus norvegicus) (UniProt P35563+P35365+P32305+P31388+Q9JJ16+P28564+P30994+Q62758+P08909+P14842+P30940+P35364+P19327+P28565); assay: Evaluated for receptor mediated feedback inhibition of 5-HTP formation in hemisphere of rat brain when administered subcutaneously; type: functional
How it was run: (§1)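 Reserpinized male Sprague-Dawley rats (200–300 g), compounds in saline (occasionally a few drops of glacial acetic acid and/or warming), near-neutral pH, given sc at 5 or 10 mL/kg. Reserpine was in acetic acid/5.5% glucose. 5-HTP formation was measured in the brain part. The ED50 is the dose giving a half-maximal decrease, from dose-response curves of four to six doses (n = 3-4).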

[2] = target: T1, Serotonin (5-HT) receptor (Rattus norvegicus); assay: Evaluated for receptor mediated feedback inhibition of 5-HTP formation in limbic tissue of rat brain when administered subcutaneously; type: functional, tissue-based; conditions: Limbic system; how it was run: as §1
[3] = target: T1, Serotonin (5-HT) receptor (Rattus norvegicus); assay: Evaluated for receptor mediated feedback inhibition of 5-HTP formation in striatum tissue of rat brain when administered subcutaneously; type: functional, tissue-based; how it was run: as §1

SMILES | ED50 [1] [µmol/kg] | ED50 [2] [µmol/kg] | ED50 [3] [µmol/kg]
CCCN(CCC)C1CC1c1ccccc1O (single isomer, unassigned; (+)) | > 50 | > 50 | 14.5
CCCN(CCC)C1CC1c1cccc(O)c1 (stereo in doubt; 18) | 0.58 | 0.66 | 0.47
CCCN(CCC)C1CC1c1ccccc1O (single isomer, unassigned; (-)) | 0.38 | 0.28 | 0.26
CCCN(CCC)C1CC1c1ccccc1OC (stereo not given) | 0.72 | 0.93 | 
CN(C)C1CC1c1ccccc1O (stereo not given) | 9.31 | 6.2 | 3.45
CCCCN(CCCC)C1CC1c1cccc(O)c1 (stereo not given) | > 50 | > 50 | > 50
CCCN(CCC)[C@@H]1CCc2cccc(O)c2C1 | 0.077 | 0.061 | 0.065
CCCN(CCC)C1CC1c1ccc(O)c(O)c1 (stereo not given) | > 50 | > 50 | > 50
CCCN(CCC)C1CC1c1cccc(O)c1 (stereo in doubt; (+)-18) | > 50 | > 50 | > 50
CCCN(CCC)C1CC1c1cccc(O)c1 (single isomer, unassigned; (-)) | 0.35 | 0.34 | 0.28
CCCN(CCC)C1CC1c1ccc(O)cc1 (stereo not given) | > 50 | > 50 | > 50
CCCCN(CCCC)C1CC1c1ccccc1O (stereo not given) | > 50 | > 50 | > 50
CN(C)C1CC1c1cccc(O)c1 (stereo not given) | 25.1 | 10.8 | 8.59
CCN(CC)C1CC1c1cccc(O)c1 (stereo not given) | 0.4 | 0.34 | 0.32
CCCN(CCC)C1CC1c1cccc(OC)c1 (stereo not given) | 1.43 | 2.06 | 1.17
CCCN(CCC)C1CC1c1ccccc1O (stereo in doubt; 8) | 0.36 | 0.41 | 0.36
CCN(CC)C1CC1c1ccccc1O (stereo not given) | 0.8 | 0.82 | 1.2
